# CYP2C9 act: human CYP2C9 activators, primary screen, biochemical, luminescence; recombinant CYP2C9, luciferin-H conversion; stronger effect = higher value; factor 1 = untreated enzyme, 0 = blocked; Cytochrome P450 2C9 (Homo sapiens), P11712; activation factor at 5 µM; AID 1024, 2008; hit rate 1.4% among 96,000;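 active = activation factor of 2 or more for CYP2C9 at a 5 µM dose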;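 also: 0 = sulfaphenazole-blocked wells and 1 = vehicle-only wells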
# Target sequence (P11712 whole entry, looked up): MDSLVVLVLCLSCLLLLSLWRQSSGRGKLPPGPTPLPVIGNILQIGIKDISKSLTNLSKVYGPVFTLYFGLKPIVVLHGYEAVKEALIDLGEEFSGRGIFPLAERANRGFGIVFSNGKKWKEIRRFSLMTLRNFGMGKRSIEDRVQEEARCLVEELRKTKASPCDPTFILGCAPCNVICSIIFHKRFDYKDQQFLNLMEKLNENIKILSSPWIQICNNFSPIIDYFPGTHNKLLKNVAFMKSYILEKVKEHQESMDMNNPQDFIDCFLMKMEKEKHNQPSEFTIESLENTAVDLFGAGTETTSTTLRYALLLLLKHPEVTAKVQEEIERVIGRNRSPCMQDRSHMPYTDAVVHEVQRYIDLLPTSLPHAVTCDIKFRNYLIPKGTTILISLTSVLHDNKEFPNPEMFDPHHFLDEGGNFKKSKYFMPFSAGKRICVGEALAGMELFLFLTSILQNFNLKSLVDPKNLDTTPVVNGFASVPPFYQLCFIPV
# Ecoli tolC: growth inhibitors of E. coli tolC mutant, primary screen, strain BW25113 ΔtolC::kan, 384-well; OD615; growth inhibition, % at 10 µM (by protocol); hit rate 2.2% among 65,000; AID 573, 2007;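 active = growth inhibition at or above a cutoff equal to the mean over every tested compound plus 3 SD, cut at about 60% in these data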;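 also: growth measured after 20 h incubation at 37 °C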
#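 Assay system: tolC-deleted E. coli BW25113. Medium: kanamycin-containing LB broth (50 µg/mL). Dosing: 10 µM final, single dose. Timing: bacterial growth with compound for 20 h at 37 °C. Detection: A615 absorbance measurement. Read-out basis: growth inhibition in percent.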
# CYP2C19 activ: human CYP2C19 activators, primary screen, biochemical, luminescence. AID 1025, 2008. recombinant CYP2C19, luciferin-H EGE luminescence; stronger effect = higher value; 0 = fully inhibited enzyme, 1 = untreated enzyme. activation factor at 5 µM. 96,000 tested, under 10 active. Cytochrome P450 2C19 (Homo sapiens), P33261;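 active = activation factor of at least 2 at 5 µM in the primary screen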;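 also: 0 = wells with 2.5 mM tranylcypromine and 1 = vehicle-only wells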
# CYP2C19 inh: blockers of cytochrome P450 2C19 activity – biochemical, luminescence, ADME assay, primary screen. CYP2C19 Supersomes, luciferin-H EGE luminescence, 30 min. inhibition, % at 5 µM. hit rate 21% among 96,000;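 active = CYP2C19 inhibition above a set limit at 5 µM in the primary screen, cut at about 50% in these data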;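 also: plate controls were negative control wells for no effect and 2.5 mM tranylcypromine positive control for full effect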
# Ecoli WT expand: growth inhibitors of wild-type E. coli, primary screen, strain BW25113, expanded library, OD600; OD600 absorbance; growth inhibition, % at 100 µM; hit rate 0.15% among 98,000; AID 710, 2007;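 active = growth inhibition above about 50% at one test dose, limit read from the data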;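 also: growth measured after 20 h incubation at 37 °C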
# CYP2C9 inh: blockers of cytochrome P450 2C9 activity – biochemical, luminescence, ADME assay, primary screen | hit rate 20% among 96,000 | P11712 | AID 777, 2007 | CYP2C9 Supersomes, luciferin-H conversion | inhibition, % at 5 µM;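 active = blocking of liver enzyme CYP2C9 beyond about 50% at 5 µM, limit read from the data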
# * marks the source's active call; other numbers are inactive results; . = no result shown. Shown are actives, neighbours in structure and some others; about 29% of the full set was active somewhere.
SMILES,CYP2C9 act,Ecoli tolC,CYP2C19 activ,CYP2C19 inh,Ecoli WT expand,CYP2C9 inh
CCOc1ccccc1NC(=O)CCS(=O)(=O)c1cccc2nonc12,0.9,8,0.3,67*,3,8
CCN(CCCNC(=O)c1cn(CC)c2ccc(S(=O)(=O)N(C)C)cc2c1=O)c1cccc(C)c1,0.2,20,0.6,42,-22,77*
O=C(NCCC(=O)N1CCNC1=O)OCc1ccccc1,1.3,-7,0.8,24,5,-32
CCC(C)NC(=O)c1ccccc1NC(=O)c1ccc(CSc2ccc(C)cc2)cc1 (stereo not given),0.8,.,1.1,-5,-8,24
COCCNC(=O)CN1CCC(n2c(C)nc3cc(C(F)(F)F)ccc32)CC1,1,-20,0.8,16,1,4
CCOC(=O)C1CCCN(c2c(N3CCc4ccccc4C3)c(=O)c2=O)C1 (stereo not given),0.5,-2,0.7,35,-2,50
N#Cc1c(-c2ccc(Cl)cc2)ccn2nc(C3CCCCC3)nc12,0.1,.,0.7,26,-9,85*
Cc1c(C(=O)OC2CCCC2)[nH]c2c1C(=O)CC(c1ccco1)C2 (stereo not given),0.5,10,0.8,22,-1,52*
O=C(Nc1ccc2c(c1)OCO2)NC1CCN(Cc2ccccc2)CC1,1.3,1,1.1,-7,2,-25
O=C(NC(C(=O)N/N=C/c1cccc2ccccc12)c1n[nH]c(=O)c2ccccc12)c1ccccc1 (stereo not given),0.4,.,0.7,33,-6,56*
CCOC(=O)c1sc(=S)n(-c2ccc(Cl)cc2)c1SC,0.7,.,1,-1,-8,27
CCn1cc(C(=O)NCc2cccc(F)c2)c(=O)c2cc(F)c(N3CCN(C(=O)c4ccco4)CC3)cc21,0.2,.,0.6,41,91*,84*
CC(C)CCNC(=O)CCS(=O)(=O)c1cccc2nonc12,1.3,-8,0.4,55*,2,-34
CC12CC3CC(C)(C1)CC(C(=O)Nc1nn[nH]n1)(C3)C2,1,26,0.9,11,-4,-2
C=CCOc1c(CNc2ncn[nH]2)cccc1OC,1,.,0.9,12,1,5
O=C(c1ccc(Cl)cc1Cl)N1CCC(c2nc3c(nnn3Cc3ccco3)c(=O)[nH]2)CC1,0.4,18,1,4,-2,59*
CCOc1ccccc1C(=O)N(Cc1ccco1)C1CCS(=O)(=O)C1 (stereo not given),1,-17,0.7,28,6,3
O=C(CSc1ncccn1)NCc1ccccc1Cl,1.2,-17,0.3,75*,8,-23
COc1ccc(CNC(=O)c2cccc(N(C)C)c2)cc1,1.5,2,0.6,38,9,-46
CCC(C)(C)n1nnnc1C(c1cc2cc(OC)ccc2[nH]c1=O)N1CCc2ccccc21 (stereo not given),0,37,0.4,63*,-5,100*
CN(Cc1ccc(OC(F)F)cc1)C(=O)c1ccc2nccnc2c1,1,-6,0.6,38,6,3
O=C(Nc1ccc2c(c1)OCCO2)C1CCN(S(=O)(=O)c2cccc3nsnc23)CC1,0.8,-26,0.6,38,-4,23
CSc1nc(-c2ccccc2)nn1S(=O)(=O)c1ccc(Cl)cc1,1.3,.,1,-5,-3,-35
O=C1CC(C(=O)O)c2ccccc2N1 (stereo not given),0.9,11,0.9,5,-4,6
Cc1ccc(C(C)NC(=O)c2ccco2)cc1C (stereo not given),2.2*,11,0.5,48,8,-120
SMILES,CYP2C9 act,Ecoli tolC,CYP2C19 activ,CYP2C19 inh,Ecoli WT expand,CYP2C9 inh
O=C(CSc1nnc(-c2cccnc2)n1Cc1ccco1)NCc1ccc2c(c1)OCO2,0.6,-2,0.8,17,-1,40
FC(F)(F)c1nnc2sc(-c3ccccn3)nn12,0.8,-25,1,0,3,25
O=C(NCc1ccc2c(c1)OCO2)c1cccc(C(=O)NCc2ccc3c(c2)OCO3)c1,0.9,-2,0.9,8,-7,11
CCOc1ccc(N2C(=O)CS/C2=C(\C(Cl)=C(Cl)Cl)[N+](=O)[O-])cc1,0.5,.,0.6,38,-6,55*
CCN(CC)S(=O)(=O)c1ccc(OC(C)C)nc1,0.8,-1,0.2,79*,5,24
Cc1cccc(OCC(=O)NNC(=O)Nc2cccc(Cl)c2)c1C,1,.,1,2,-11,-3
COc1ccc(Cc2nc(C(=O)Nc3ccccc3)cs2)cc1,0.1,.,0.1,88*,8,90*
Cc1cccc(/C(N)=N/OC(=O)N2c3ccccc3Sc3ccccc32)c1,0.5,.,0.7,27,12,54*
COc1cccc(C(=O)N2CCN(Cc3ccccc3C(F)(F)F)CC2)c1,0.6,19,0.1,95*,7,37
O=C(CSc1c[nH]c2ccccc12)NCc1ccc2c(c1)OCO2,0,.,0,100*,-1,96*
CSc1ccccc1NS(=O)(=O)c1ccc2c(c1)OCCO2,2.7*,17,0.2,79*,4,-170
O=C(Nc1ccc(-n2cnnn2)cc1)C1CCCN1C(=O)NC1CCCCC1 (stereo not given),0.4,-7,0.3,66*,2,59*
O=C(Oc1ccc(-c2nnco2)cc1)N(c1ccccc1)c1ccccc1,0.6,31,0.3,69*,0,39
COc1cccc(OCCn2c(C)c(/C=N/n3cnnc3)c3ccccc32)c1,0.6,-2,0.4,56*,-19,36
O=C(Nc1cc(C(F)(F)F)ccc1N1CCOCC1)c1n[nH]c(=O)c2ccccc12,1.1,-9,1.1,-6,0,-9
CN(C)C(=O)C12CCC(C)(c3nc4ccccc4nc31)C2(C)C (stereo not given),0.7,-4,0.9,15,3,25
C=CCn1c(SCC(=O)c2cc(C)n(Cc3cccs3)c2C)nnc1-c1ccncc1,0.6,21,0.6,44,-1,36
CCC(C)(C(=O)Nc1ccc2c(c1)OCCO2)N(C(C)=O)c1ccc(C(N)=O)cc1 (stereo not given),0.8,-5,0.9,10,4,19
CCN1N=C(c2ccccc2)Cn2c1nc1ccccc12,0.3,.,0.4,58*,-8,69*
CCCCOc1ccccc1C1NC(=O)NC(C)=C1C(=O)OCCOCC (stereo not given),0.3,13,0.3,70*,-3,75*
COc1ccc(S(=O)(=O)Nc2ccc(F)c(Cl)c2)cc1OC,0.4,7,0,100*,11,56*
O=C(CSc1ccc2c(c1)OCCO2)Nc1ccc(Br)cc1,0.3,.,0,95*,5,75*
O=S(=O)(Nc1cccc2ncccc12)c1cccs1,2.9*,99*,0.6,35,-2,-193
O=C(CN1CCN(S(=O)(=O)c2ccc(Br)cc2)CC1)Nc1ccc(F)cc1F,1,17,0.5,54*,0,-3

# Bioassay records from PubChem.
